Screens from PubChem BioAssay.
Hits are enriched below; roughly 5.6% of the tested compounds scored in any of these assays.
UPR XBP1 act: activators of adaptive XBP1 UPR arm, primary screen, cell-based, CHO-XBP1 luciferase reporter, luminescence, uHTS; IRE1-XBP1 UPR activation; percent of tunicamycin response, DMSO as zero; activation, % at 20 µM; 330,000 compounds, 0.33% hits;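 active = versus positive control, 20 µM dose yields 30% or more activation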;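 note: 100% = tunicamycin at 10 µg/mL and 0% = DMSO only wells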
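Material: CHO-XBP1 cells stably carrying IRE1-XBP1-driven luciferase reporter / Amount: 1000 cells per well / Compound: 20 µM, 1% DMSO / Times: 6 h treatment, 37 °C / Detection: luciferase luminescence / Measure: % activation of reporter signal versus tunicamycin and DMSO controls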
GRIN3A LBD mod: binders of NR3A ligand-binding domain, primary screen, biophysical, differential scanning fluorimetry, uHTS. Glutamate receptor ionotropic, NMDA 3A (GRIN3A) ligand-binding domain. NR3A LBD differential scanning fluorimetry, Tm shift; 0% = protein alone, 100% = glycine-bound protein. Tm shift relative to glycine control, % at 25 µM. 340,000 compounds, 2.5% hits. AID 1259313, 2017;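 active = melting temperature shift of at least 10% of the positive control shift, at one fixed dose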
aDG glyco up: activators of alpha-DG glycosylation, primary screen, uHTS, Pro5-aDG cells, AlphaScreen; alpha-DG glycosylation AlphaScreen (IIH6); 0% Pro5, 100% B10-LARGE cell signal; activation, % at 10 µM; 360,000 compounds, 0.22% hits;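 active = activation of at least 8% versus controls, or a plate z-score of at least 8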;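 note: Pro5 are CHO cells carrying HIG-tagged alpha-DG that lacks glycosylation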
CHOP UPR activ: activators of apoptotic CHOP UPR arm, primary screen, cell-based, CHO-CHOP luciferase reporter, luminescence, uHTS | UPR activation; percent of tunicamycin response over DMSO baseline | 330,000 compounds, 0.34% hits | activation, % at 10 µM | AID 449763, 2010;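 active = at 10 µM dose, activation of 40% or more, normalized to positive control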;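 note: 100% = tunicamycin at 10 µg/mL and 0% = DMSO alone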
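Assay system: CHO cells with stable CHOP pathway luciferase reporter; Buffer or medium: F12 plus 10% serum; Times: 16-18 h cell attachment, then 6 h compound exposure, 37 °C; Signal: luciferase luminescence; Read-out basis: percent activation relative to tunicamycin control; Control set: tunicamycin high control, DMSO low control.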
MPTP block: mitochondrial permeability transition pore inhibitors, primary screen, biochemical, isolated mouse mitochondria, absorbance; Ca2+ swelling absorbance, 30 min; inhibition, % at 10 µM; 360,000 compounds, 1.4% hits; AID 602449, 2012;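 active = inhibition of 50% or more, scaled per plate between neutral and stimulator controls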;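 note: 0% = DMSO wells given calcium and 100% = 1 mM EGTA wells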
CHOP inhibitor: inhibitors of CHOP promoter induction, primary screen, cell-based, unfolded protein response, luciferase reporter | CHO-K1 CHOP-promoter luciferase, tunicamycin-induced, 15-18 h | inhibition, % at 10 µM | 220,000 compounds, 3.8% hits | AID 2732, 2010;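 active = compounds that reduced the stress-induced luciferase reporter signal by more than about 70% of percent inhibition, limit read from the data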;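 note: 0% = tunicamycin plus vehicle and 100% = wells without tunicamycin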
Starred values were filed as active, the others as inactive.

For COc1cc2c(cc1NC(=O)c1cccc([N+](=O)[O-])c1C)oc1ccccc12 the results were UPR XBP1 act -1, GRIN3A LBD mod 20*, aDG glyco up 1, CHOP UPR activ -2, MPTP block 1 and CHOP inhibitor 61.
For COc1cccc(CNC(=O)[C@@H](C)N2C(=O)N3CCc4c([nH]c5ccc(OC)cc45)C3(C)C2=O)c1 (some centres undefined) the results were UPR XBP1 act -2, GRIN3A LBD mod -2, aDG glyco up 0, CHOP UPR activ 0 and MPTP block 0.
Cc1cc(/C=C2\C(=N)N3C(SCc4ccccc4)=NSC3=NC2=O)c(C)n1Cc1ccccc1 was read as UPR XBP1 act 0, GRIN3A LBD mod 14*, aDG glyco up 0, CHOP UPR activ 1, MPTP block 16 and CHOP inhibitor 88*.
Screening CCn1cc(Br)c(C(=O)NC(=S)Nc2ccc(C(=O)OC)cc2)n1 returned UPR XBP1 act 0, GRIN3A LBD mod 12*, aDG glyco up 0, CHOP UPR activ 2, MPTP block 3 and CHOP inhibitor 34.
Cc1cc(NC(=O)CSc2nc3c(sc4ccccc43)c(=O)n2CCc2ccccc2)n[nH]1 was read as UPR XBP1 act -2, GRIN3A LBD mod 27*, aDG glyco up 0, CHOP UPR activ 5, MPTP block 0 and CHOP inhibitor 6.
Screening O=C(Nc1ccc(N=Nc2ccccc2)cc1)c1cccc(Cl)c1 returned UPR XBP1 act 0, GRIN3A LBD mod 26*, aDG glyco up 0, CHOP UPR activ 2, MPTP block 19 and CHOP inhibitor 43.
`O=C(Cc1cccs1)N=Nc1c(O)[nH]c2ccccc12` gave UPR XBP1 act 1, GRIN3A LBD mod -2, aDG glyco up 0, CHOP UPR activ 3, MPTP block 2 and CHOP inhibitor -46.
`CSc1nsc(SCC(=O)Nc2ccc3c(c2)OCCO3)n1` gave UPR XBP1 act 2, GRIN3A LBD mod -1, aDG glyco up 0, CHOP UPR activ 3, MPTP block 2 and CHOP inhibitor 1.
`CN1/C(=C/c2cccc[n+]2CCO)Sc2ccccc21` gave UPR XBP1 act 0, GRIN3A LBD mod -5, aDG glyco up 0, CHOP UPR activ -2 and MPTP block 0.
COc1ccc(-c2cn[nH]c2-c2ccc(OCc3ccc(F)cc3)cc2O)cc1OC was read as UPR XBP1 act -2, GRIN3A LBD mod 16*, aDG glyco up 0, CHOP UPR activ -2, MPTP block 6 and CHOP inhibitor 58.
Screening CCc1ccc2[nH]c(=O)c(CN(Cc3ccccc3)Cc3nnnn3Cc3ccco3)cc2c1 returned UPR XBP1 act -3, GRIN3A LBD mod -5, aDG glyco up 0, CHOP UPR activ 0, MPTP block -2 and CHOP inhibitor 73*.
O=C(Nc1ccc(NC(=O)c2ccco2)cc1)c1ccc2c(c1)OCO2 was read as UPR XBP1 act -1, GRIN3A LBD mod 12*, aDG glyco up 0, CHOP UPR activ 2, MPTP block -4 and CHOP inhibitor 34.
Screening O=C(N/N=C/c1ccncc1)c1cc2ccccc2cc1O returned UPR XBP1 act 3, GRIN3A LBD mod 13*, aDG glyco up 0, CHOP UPR activ 5 and MPTP block 1.
For NC1=NC(c2ccccc2C(F)(F)F)N(c2ccc(F)c(Cl)c2)C(N)=N1 (centres undefined) the results were UPR XBP1 act -5, GRIN3A LBD mod 1, aDG glyco up 0, CHOP UPR activ -2 and MPTP block 2.
Screening Cn1c(NC(=O)/C=C/c2ccc(Cl)c(Cl)c2)cc(=O)n(C)c1=O returned UPR XBP1 act 5, GRIN3A LBD mod 16*, aDG glyco up 0, CHOP UPR activ 1, MPTP block 3 and CHOP inhibitor -65.
Screening CC(NC(=O)CNC(=O)c1ccccc1F)c1ccc(-n2ccnc2)cc1 (centres undefined) returned UPR XBP1 act 1, GRIN3A LBD mod 7, aDG glyco up 0, CHOP UPR activ 0 and MPTP block 0.
Cc1nn(C(=O)c2cccs2)c(N)c1-c1ccccc1 was read as UPR XBP1 act 6, GRIN3A LBD mod -1, aDG glyco up 0, CHOP UPR activ 7, MPTP block 0 and CHOP inhibitor 95*.
O=C(Nc1ccc(NC(=O)C2CCCCC2)cn1)c1ccco1 was read as UPR XBP1 act -4, GRIN3A LBD mod 16*, aDG glyco up 0, CHOP UPR activ -4, MPTP block 0 and CHOP inhibitor 23.
CCOC(=O)c1c(C2COc3ccccc3O2)csc1N (centres undefined) was read as UPR XBP1 act 4, GRIN3A LBD mod -12, aDG glyco up 0, CHOP UPR activ -2, MPTP block 1 and CHOP inhibitor 84*.
O=C(Nc1ccc2ncccc2c1)c1ccccc1Br was read as UPR XBP1 act -1, GRIN3A LBD mod 18*, aDG glyco up 0, CHOP UPR activ 3 and MPTP block 0.
COc1ccccc1OCCC(=O)Nc1cccc(S(=O)(=O)N2CCOCC2)c1 was read as UPR XBP1 act 0, GRIN3A LBD mod 3, aDG glyco up 0, CHOP UPR activ 6 and MPTP block 0.
Cn1c(=S)[nH]c2sc3c(c2c1=O)CCC(C(C)(C)C)C3 (centres undefined) was read as UPR XBP1 act 8, aDG glyco up 0, CHOP UPR activ 15 and MPTP block 6.
COc1ccc(OC)c(S(=O)(=O)NC(=O)C2(C)CCN2C(=O)CC2CCCC2)c1 (centres undefined) was read as aDG glyco up 0 and MPTP block -1.
CCC1(c2ccc(Cl)cc2)NC(=O)N(CC(=O)NC2CCCC(C)C2C)C1=O (centres undefined) was read as UPR XBP1 act -1, GRIN3A LBD mod -1, aDG glyco up 1, CHOP UPR activ 0 and MPTP block -2.
